Measured values: PubChem BioAssay AID463192 (Sanford-Burnham Center for Chemical Genomics, 2010)
Active and inactive are the calls of the source.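 Rule for the calls: active = membrane recruitment of a green fluorescent kinase sensor scored by eye at 30% or more; inactive = the rest.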

Target: G-protein coupled receptor 55 (Homo sapiens) (UniProt Q9Y2T6)
Assay: agonist-driven PKCbII translocation via GPR55 – imaging, HEK293, PKCbII-GFP, SAR follow-up (AID 463192)
Conditions: HEK293 GPR55, PKCbII-GFP membrane recruitment imaging
Outline: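 Assay system: HEK293 cells transiently expressing wild-type human GPR55 and PKC βII-GFP biosensor / Buffer or medium: serum-free MEM / Compound dosing: four-point compound series, 10 nM to 10 µM final, duplicate / Timing: 15 min compound exposure at 37 °C / Detection: fluorescence microscopy of fixed cells, scored by eye / Replicates: duplicate wells per compound dose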

Sequence of G-protein coupled receptor 55 (Homo sapiens) (Q9Y2T6 whole entry, looked up): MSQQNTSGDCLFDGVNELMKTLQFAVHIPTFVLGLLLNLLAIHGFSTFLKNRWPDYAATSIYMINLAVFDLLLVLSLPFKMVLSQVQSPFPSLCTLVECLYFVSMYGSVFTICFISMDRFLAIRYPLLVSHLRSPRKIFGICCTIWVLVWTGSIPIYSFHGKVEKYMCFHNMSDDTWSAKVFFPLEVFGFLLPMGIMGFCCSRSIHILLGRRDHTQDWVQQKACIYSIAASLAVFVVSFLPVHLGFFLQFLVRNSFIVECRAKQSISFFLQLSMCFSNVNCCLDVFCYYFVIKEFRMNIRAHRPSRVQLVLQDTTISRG

Q: For `COc1ccccc1/C=C/C(=O)NC(=S)Nc1ccc(S(=O)(=O)N(C)c2ccccc2)cc1`, which outcome is on record?
A: active; +++

Q: For `Cc1cccc(N2CCN(C(=O)c3cc(S(=O)(=O)N(C)C)ccc3N3CCCC3)CC2)c1C`, which outcome is on record?
A: active; +++

Q: How did the outcome turn out when `CC(C)Oc1ccc(S(=O)(=O)N2CCOCC2)cc1NC(=O)c1ccc(N2CCCC2=O)cc1` was run?
A: active; +++

Q: With `COc1ccc(S(=O)(=O)N2CCOCC2)cc1NC(=O)c1cc2c(s1)CCCC2` as the compound, how does the outcome read?
A: active; +++

Q: Which outcome does the source give for `CCCN(CCC)Cc1c(C(=O)NN=Cc2c[nH]c3ccccc23)nnn1-c1nonc1N` here?
A: active; +++

Q: Which outcome does the source give for `CN(C)S(=O)(=O)c1ccc(N2CCCC2)c(C(=O)N2CCN(c3ccc([N+](=O)[O-])cc3)CC2)c1` here?
A: active; +++

Q: `COc1ccc(-c2csc(NC(=O)CSc3nnc4c(C)cc5ccccc5n34)n2)cc1` was tested. Which outcome did it give?
A: active; +++

Q: How did the outcome turn out when `COc1ccc2cc(C)c3nnc(SCC(=O)Nc4nc(-c5ccc(F)cc5)cs4)n3c2c1` was run?
A: active; +++

Q: `Cc1occc1C(=O)Nc1ccc(OCc2ccccc2)cc1` was tested. Which outcome did it give?
A: active; +++
